According to ChEMBL document CHEMBL1151761, “Radiohalogenated prostate-specific membrane antigen (PSMA)-based ureas as imaging agents for prostate cancer” (J Med Chem, 2008):

How the values were obtained:
Type in all cases: ADME, organism-based
[1] = Biodistribution in PC3 flu tumor of PSMA expressing human PC3 PIP and PSMA deficient human PC3 flu cells xenografted SCID mouse at 2 uCi, iv after 2 hrs; details: in vivo
Outline: (§1)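 Male SCID mice carried subcutaneous PSMA+ PC-3 PIP (left shoulder) and PC-3 flu (right shoulder) xenografts, 1-5 × 10^6 cells in HBSS, and were used at 3-5 mm tumor diameter. Tail-vein injection of 2 µCi radioligand; four mice per time point, killed by cervical dislocation. %ID/g from a standard dilution of the dose, decay-corrected, mean ± SD; PIP tumor:organ ratios.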

[2] = Ratio of drug level in tumor to lung of human PSMA expressing PC3 PIP and PSMA deficient human PC3 flu cells xenografted SCID mouse at 2 uCi, iv after 30 mins; details: in vivo, 0.5 h; outline: as §1
[3] = Ratio of drug level in tumor to small intestine of human PSMA expressing PC3 PIP and PSMA deficient human PC3 flu cells xenografted SCID mouse at 2 uCi, iv after 60 mins; details: in vivo, 1 h
Outline: (§2)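 Male SCID mice carried subcutaneous xenografts: PSMA+ PC-3 PIP behind the left shoulder and PSMA− PC-3 flu behind the right, 1–5 × 10^6 cells in HBSS. Mice were used at 3–5 mm tumor diameter. 2 μCi was given by tail vein, and 4 mice per time point were killed by cervical dislocation. %ID/g came from a standard dilution of the dose, decay-corrected. Ratio is PIP tumor %ID/g to organ %ID/g.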

[4] = Ratio of drug level in tumor to spleen of human PSMA expressing PC3 PIP and PSMA deficient human PC3 flu cells xenografted SCID mouse at 2 uCi, iv after 60 mins; details: in vivo, 1 h; outline: as §2
[5] = Ratio of drug level in tumor to heart of human PSMA expressing PC3 PIP and PSMA deficient human PC3 flu cells xenografted SCID mouse at 2 uCi, iv after 2 hrs; details: in vivo; outline: as §1
[6] = Ratio of drug level in tumor to kidney of human PSMA expressing PC3 PIP and PSMA deficient human PC3 flu cells xenografted SCID mouse at 2 uCi, iv after 60 mins; details: in vivo, 1 h; outline: as §1
[7] = Ratio of drug level in tumor to small intestine of human PSMA expressing PC3 PIP and PSMA deficient human PC3 flu cells xenografted SCID mouse at 2 uCi, iv after 2 hrs; details: in vivo; outline: as §2
[8] = Biodistribution in PC3 PIP tumor of PSMA expressing human PC3 PIP and PSMA deficient human PC3 flu cells xenografted SCID mouse at 2 uCi, iv after 2 hrs; details: in vivo
[9] = test system: Heart; assay: Biodistribution in heart of PSMA expressing human PC3 PIP and PSMA deficient human PC3 flu cells xenografted SCID mouse at 2 uCi, iv after 2 hrs; details: in vivo
[10] = Ratio of drug level in tumor to kidney of human PSMA expressing PC3 PIP and PSMA deficient human PC3 flu cells xenografted SCID mouse at 2 uCi, iv after 2 hrs; details: in vivo; outline: as §1
[11] = Ratio of drug level in tumor to muscle of human PSMA expressing PC3 PIP and PSMA deficient human PC3 flu cells xenografted SCID mouse at 2 uCi, iv after 5 hrs; details: in vivo; outline: as §1
[12] = Ratio of drug level in tumor to spleen of human PSMA expressing PC3 PIP and PSMA deficient human PC3 flu cells xenografted SCID mouse at 2 uCi, iv after 2 hrs; details: in vivo; outline: as §2
[13] = Biodistribution in small intestine of PSMA expressing human PC3 PIP and PSMA deficient human PC3 flu cells xenografted SCID mouse at 2 uCi, iv after 60 mins; details: in vivo, 1 h; outline: as §1
[14] = test system: Stomach; assay: Biodistribution in stomach of PSMA expressing human PC3 PIP and PSMA deficient human PC3 flu cells xenografted SCID mouse at 2 uCi, iv after 60 mins; details: in vivo, 1 h
[15] = test system: Blood; assay: Biodistribution in blood of PSMA expressing human PC3 PIP and PSMA deficient human PC3 flu cells xenografted SCID mouse at 2 uCi, iv after 30 mins; details: in vivo, 0.5 h
[16] = Ratio of drug level in tumor to liver of human PSMA expressing PC3 PIP and PSMA deficient human PC3 flu cells xenografted SCID mouse at 2 uCi, iv after 2 hrs; details: in vivo; outline: as §1
[17] = test system: Liver; assay: Biodistribution in liver of PSMA expressing human PC3 PIP and PSMA deficient human PC3 flu cells xenografted SCID mouse at 2 uCi, iv after 30 mins; details: in vivo, 0.5 h
[18] = Ratio of drug level in tumor to stomach of human PSMA expressing PC3 PIP and PSMA deficient human PC3 flu cells xenografted SCID mouse at 2 uCi, iv after 30 mins; details: in vivo, 0.5 h; outline: as §2
[19] = test system: Blood; assay: Biodistribution in blood of PSMA expressing human PC3 PIP and PSMA deficient human PC3 flu cells xenografted SCID mouse at 2 uCi, iv after 2 hrs; details: in vivo
[20] = Ratio of drug level in PC3 PIP tumor to PC3 flu tumor of human PSMA expressing PC3 PIP and PSMA deficient human PC3 flu cells xenografted SCID mouse at 2 uCi, iv after 60 mins; details: in vivo, 1 h; outline: as §1
[21] = Biodistribution in PC3 flu tumor of PSMA expressing human PC3 PIP and PSMA deficient human PC3 flu cells xenografted SCID mouse at 2 uCi, iv after 5 hrs; details: in vivo; outline: as §1
[22] = test system: Heart; assay: Biodistribution in heart of PSMA expressing human PC3 PIP and PSMA deficient human PC3 flu cells xenografted SCID mouse at 2 uCi, iv after 5 hrs; details: in vivo
[23] = Biodistribution in large intestine of PSMA expressing human PC3 PIP and PSMA deficient human PC3 flu cells xenografted SCID mouse at 2 uCi, iv after 30 mins; details: in vivo, 0.5 h; outline: as §1
[24] = Biodistribution in large intestine of PSMA expressing human PC3 PIP and PSMA deficient human PC3 flu cells xenografted SCID mouse at 2 uCi, iv after 60 mins; details: in vivo, 1 h; outline: as §1
[25] = Ratio of drug level in tumor to spleen of human PSMA expressing PC3 PIP and PSMA deficient human PC3 flu cells xenografted SCID mouse at 2 uCi, iv after 5 hrs; details: in vivo; outline: as §2
[26] = Ratio of drug level in tumor to bladder of human PSMA expressing PC3 PIP and PSMA deficient human PC3 flu cells xenografted SCID mouse at 2 uCi, iv after 30 mins; details: in vivo, 0.5 h; outline: as §1
[27] = Ratio of drug level in tumor to bladder of human PSMA expressing PC3 PIP and PSMA deficient human PC3 flu cells xenografted SCID mouse at 2 uCi, iv after 60 mins; details: in vivo, 1 h; outline: as §1
[28] = test system: Spleen; assay: Biodistribution in spleen of PSMA expressing human PC3 PIP and PSMA deficient human PC3 flu cells xenografted SCID mouse at 2 uCi, iv after 30 mins; details: in vivo, 0.5 h
[29] = Ratio of drug level in tumor to stomach of human PSMA expressing PC3 PIP and PSMA deficient human PC3 flu cells xenografted SCID mouse at 2 uCi, iv after 2 hrs; details: in vivo; outline: as §2
[30] = Biodistribution in PC3 flu tumor of PSMA expressing human PC3 PIP and PSMA deficient human PC3 flu cells xenografted SCID mouse at 2 uCi, iv after 30 mins; details: in vivo, 0.5 h; outline: as §1
[31] = Ratio of drug level in tumor to spleen of human PSMA expressing PC3 PIP and PSMA deficient human PC3 flu cells xenografted SCID mouse at 2 uCi, iv after 30 mins; details: in vivo, 0.5 h; outline: as §2

SMILES: O=C(O)CC[C@H](NC(=O)N[C@@H](CCCCNC(=O)c1ccc([18F])cc1)C(=O)O)C(=O)O
- Drug uptake [1]: 0.25 % ID/g
- Ratio [2]: 5
- Ratio [3]: 11
- Ratio [4]: 1
- Ratio [5]: 25
- Ratio [6]: 0.1
- Ratio [7]: 12
- Drug uptake [8]: 3.7 % ID/g
- Drug uptake [9]: 0.15 % ID/g
- Ratio [10]: 0.1
- Ratio [11]: 35
- Ratio [12]: 1
- Drug uptake [13]: 0.6 % ID/g
- Drug uptake [14]: 0.25 % ID/g
- Drug uptake [15]: 2.5 % ID/g
- Ratio [16]: 0.3
- Drug uptake [17]: 8.7 % ID/g
- Ratio [18]: 11
- Drug uptake [19]: 0.4 % ID/g
- Ratio [20]: 21
- Drug uptake [21]: 0.1 % ID/g
- Drug uptake [22]: 0.03 % ID/g
- Drug uptake [23]: 1.2 % ID/g
- Drug uptake [24]: 0.5 % ID/g
- Ratio [25]: 3.5
- Ratio [26]: 1
- Ratio [27]: 0.4
- Drug uptake [28]: 12.7 % ID/g
- Ratio [29]: 13
- Drug uptake [30]: 0.8 % ID/g
- Ratio [31]: 0.7
